Laboratory results taken from the RNAGym collection of RNA variant scans (doi:10.1126/science.aae0568).
Variants at the floor of the assay were thinned out.

B1: tRNA (parent)
chain: GUUCCGUUGGCGUAAUGGUAACGCGUCUCCCUCCUAAGGAGAAGACUGCGGGUUCGAGUCCCGUACGGAACG

Variants of: B1
Assay: yeast fitness relative to wild type (ratio to wild type); higher = fitter; tRNA-Arg(CCU), competitive growth, 37 C, YPD
Procedure, shortened: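 Genotype frequency changes were the basis for Darwinian fitness relative to wild type. The frequencies came from 100-nucleotide paired-end sequencing of gene amplicons from the start population and each end population of pooled yeast strains with tRNA-Arg(CCU) gene variants at the native locus. Competition ran in YPD at 37°C for 24 hours in six replicates, genotypes needed ≥ 100 starting reads, and estimates < 0.5 were set to 0.5.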

Point of comparison: A69U A70U, yeast fitness 1.03. Against it:
- C66U A69G — lower, 0.801
- A65U A70U — higher, 1.11
- G68A A69C — lower, 0.766
- A65U G68A — lower, 0.729
- U64C G68A — lower, 0.979
- U64C G68C — lower, 0.978
- G68C A70G — lower, 0.897
- G68C A70U — lower, 0.899
- G67A A70G — lower, 0.917
- G67A A70U — lower, 0.938
- A65C G68A — lower, 0.767
- A65C A69C A70G — lower, 0.554
- A69G A70C — lower, 0.896
- A69G A70G — lower, 1.02
- A65U C66G G68C — lower, ≤ 0.5
- U64G A70U — lower, 0.787
- C66A A70G — lower, 0.764
- C66A A69C — lower, 0.665
- C66U A70C — lower, 0.895
- G67A A69C — lower, 0.877
- G67A A69U — lower, 0.733
- C66U G68C — lower, 0.779
- G67U A69G — higher, 1.05
- G67U A70G — lower, 0.822
- C66G — lower, 0.902
- C66U — lower, 0.968
- C66A — lower, 0.766
- G67C A69G — lower, 0.977
- G67C A69C — lower, 0.651
- A65G A70U — lower, 0.943
- A65G A70G — lower, 0.865
- A65U C66A — lower, 0.751
- U64C C66U — lower, 0.958
- A65C G67C — lower, 0.782
- A65G G68U — lower, 0.809
- A65G G68A — lower, 0.924
- A65C C66G — lower, 0.588
- A65C C66U — lower, 0.89
- A65C C66A — lower, 0.808
- A65G A69U — lower, 0.993
- A65U — lower, 0.993
- A65C — lower, 1.01
- A65G — lower, 0.999
- A69U A70G — lower, 0.871
- A69U — higher, 1.04
- A69C — the same, 1.03
- A69G — lower, 0.982
- U64C A70U — lower, 0.953
- G68A A70G — lower, 0.885
- A65G C66G G68A — lower, 0.575
- G67C G68A — lower, 0.874
- C66U G67A — lower, 0.841
